From PubChem BioAssay AID624466 (The Scripps Research Institute Molecular Screening Center, 2012) come the findings set out here.

Out of some 360,000 compounds screened, about 5,400 (1.5%) were called active. The entries come from a sample that favours actives as a whole. A number with no mark means an inactive call.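 Rule for the calls: active = inhibition above a per-plate cutoff, the mean inhibition of test compounds on that plate plus 3 SD (cut at about 49% in these data); inactive = the rest.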

Sequence of Trace amine-associated receptor 1 (Homo sapiens) (Q96RJ0 whole entry, looked up, the tested form may be a part): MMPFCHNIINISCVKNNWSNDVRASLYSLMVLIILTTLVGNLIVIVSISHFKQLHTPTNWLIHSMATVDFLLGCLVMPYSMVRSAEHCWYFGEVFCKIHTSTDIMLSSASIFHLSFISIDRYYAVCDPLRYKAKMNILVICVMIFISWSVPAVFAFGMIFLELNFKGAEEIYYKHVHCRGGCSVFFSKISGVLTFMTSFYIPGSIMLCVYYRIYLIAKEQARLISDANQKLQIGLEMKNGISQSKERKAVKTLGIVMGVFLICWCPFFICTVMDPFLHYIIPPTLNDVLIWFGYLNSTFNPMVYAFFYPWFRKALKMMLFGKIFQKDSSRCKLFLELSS

This assay deals with Trace amine-associated receptor 1 (Homo sapiens) (UniProt Q96RJ0). As to the kind of experiment: human TAAR1 antagonists, primary screen, Fluo-8 calcium fluorescence, CHO RD-HGA16 cells (AID 624466).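 Note: 0% = DMSO plus EC80 beta-PEA response and 100% = DMSO alone without agonist.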 Conditions: CHO RD-HGA16 TAAR1, Fluo-8 calcium fluorescence, antagonist; at 3 µM; hits give high values. In outline:
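Test system – hTAAR1-expressing CHO RD-HGA16 cells, Gα16-coupled · Reagent – β-PEA at EC80 concentration, post-compound challenge · Compound dosing – 3 µM, single point · Timing – 140 s kinetic read after compound, 140 s after agonist · Detection – Fluo-8 intracellular calcium dye fluorescence, real-time kinetic reads · Control set – DMSO and EC80 PEA controls · Repeats – n of 1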
In the case of `C=CCCN(Cc1ccccc1)S(=O)(=O)c1ccccc1Br`, the inhibition (in general, the change of the read-out against control, counted positive when it falls) is 35.3%.

Turning to `CC[C@H](NC(=O)[C@H](Cc1ccccc1)NC(=O)[C@H]1O[C@@H](n2cnc3c(=O)[nH]c(N)nc32)[C@H](O)[C@@H]1O)c1ccccc1`, the inhibition was -41.7%.

`CC(C)N(Cc1ccccc1)C(=O)COC(=O)c1cnccn1`: the inhibition is -3.08%.

As to `Cc1ncc([N+](=O)[O-])n1CCOC(=O)c1ccc(Br)cc1`, the inhibition is 11.2%.

Take `CC(=O)c1ccc(NC(=O)c2cc(-c3cccs3)on2)cc1`: the inhibition was 5.25%.

Take `COc1cc(/C=N/NC(=S)Nc2cccnc2)cc(OC)c1O`: the inhibition is -25%.

Take `Cc1cc2c(cc1S(=O)(=O)CCC(=O)NCc1ccccc1)OCC(=O)N2`: the inhibition was 8.55%.

With `CCOc1cc(/C=N/NC(=O)c2c(C)nc3ccc(Cl)cn23)ccc1O`, the inhibition is -3.33%.

For the molecule `COc1cc(C(C(=O)NC2CCCC2)N(Cc2ccccc2)C(=O)c2snc(C(N)=O)c2N)ccc1O` (stereo not given), the inhibition was 23.1%.

For `COc1cccc(-c2nc3nc(C)cc(C)n3c2NC2CCCCC2)c1`, the inhibition was -7.98%.

Consider `COc1ccc(OC)c(C(=O)NC2CCCc3c2cnn3-c2cc(C)cc(C)c2)c1` (stereo not given), for which the inhibition is -17.8%.

`Cc1ccc2c(c1)N(CC(=O)NCCCN1CCCCC1)C(=O)c1cccnc1O2`: the inhibition is -18.1%.

In the case of `S=C(Nc1ccc(Br)cc1)NC1CCN(Cc2ccccc2)CC1`, the inhibition was 51.4% (active).

For the molecule `CC(C)(C)C(=O)Nc1ccc(C(=O)N/N=C/c2ccccc2OC(=O)c2ccc(Cl)cc2Cl)cc1`, the inhibition is 26.4%.

In the case of `COc1ccccc1N1CCN(C(=O)c2ccc(NC3=NC4CS(=O)(=O)CC4S3)cc2)CC1` (stereo not given), the inhibition is -7.44%.

As for `Cc1ccc(-c2c(N)nc3ncccn23)cc1`, the inhibition is -8.72%.

In the case of `Cc1c(C(=O)NCc2ccc(C#N)cc2)sc(=O)n1Cc1ccc(C(=O)N(C)C)cc1`, the inhibition is 0.09%.

With `C=CC[C@@H](Cc1ccc(F)cc1)C(=O)OC[C@H]1CCCN1C(=O)[C@H](CC=C)CC(=O)N(CCO)Cc1ccccc1`, the inhibition is 39.6%.

Consider `C#CCN([C@@H](C)C(=O)OCC)S(=O)(=O)c1ccc(Br)cc1F`, for which the inhibition is 15%.

As to `Cc1ccc2cc(C)c(N3CCN(c4ccc(F)cc4)CC3)nc2c1`, the inhibition was -19.1%.

Turning to `Cc1ccc(NC(=O)CN(C)C(=O)Cn2nnc(-c3ccccc3)n2)cc1`, the inhibition is -1.85%.

Consider `CCNS(=O)(=O)c1ccc(CCC(=O)N2CCN(c3cc(Cl)ccc3C)CC2)cc1`, for which the inhibition was 65.9% (active).

Regarding `CN(CC(=O)NCc1ccc(Cl)cc1)S(=O)(=O)c1cccs1`, the inhibition was -2.12%.

`CCOc1ccccc1C(=O)N1CCC[C@@H]1C(=O)N1CCC[C@H]1C(=O)NCc1ccccc1`: the inhibition was -5.66%.

For the molecule `O=C(CSc1nnc(COc2ccc(Cl)cc2)n1Cc1ccco1)N1CCNC1=O`, the inhibition was 11.4%.

On to `CC(C)(C)C(=O)c1c(N)[nH]c(C(=O)c2ccccc2)c1-c1ccc(F)cc1`, for which the inhibition was 2.74%.

Consider `O=C(Cc1ccc(Cl)cc1)NC(=S)Nc1ccccc1O`, for which the inhibition is 104% (active).

Regarding `COc1ccc2[nH]cc(CCN3C(=O)c4ccc(C(=O)O)cc4C3=O)c2c1`, the inhibition was -11.2%.

As for `Fc1ccccc1C(c1nnnn1Cc1ccc2c(c1)OCO2)N1CCN(Cc2ccccc2)CC1` (stereo not given), the inhibition was 8.62%.

For the molecule `C/C(=N\NC(=O)c1cc(-c2ccc(O)cc2)nc2ccccc12)c1cccnc1`, the inhibition was -2.53%.

Take `O=C(Nc1ccncc1)Nc1ccc(F)cc1`: the inhibition was 57.8% (active).

For `COc1ccc(/C=C/C(=O)c2c(O)cc(OC)cc2OC)cc1`, the inhibition was 1.09%.

As to `CCOCCCN1C(=O)CN(C2CCCCC2)C(=O)C1c1ccc(OCC)c(OC)c1` (stereo not given), the inhibition is 11.2%.

As to `COc1ccccc1CCNS(=O)(=O)c1cn(C)nc1C`, the inhibition is -36.9%.

As to `O=S1(=O)c2c(cccc2N2CCCCC2)O[C@H](COCc2ccccc2)CN1C1CC1`, the inhibition was 51.8% (active).

As for `C[n+]1ccc(/C=C/c2c[nH]c3ccccc23)cc1`, the inhibition is -4.64%.

For the molecule `Cc1cc2nc(-c3ccc(F)cc3)c(Cc3ccsc3)n2c(C)c1Br`, the inhibition was -3.77%.

Consider `CSc1ccccc1C(=O)NCc1ccccc1`, for which the inhibition was 3.42%.

Turning to `O=C1N[C@@H](c2ccccc2)COC(=O)[C@H](Cc2ccc(F)cc2)C/C=C\C[C@@H]1CC(=O)N(CCO)Cc1ccccc1`, the inhibition is 42.8%.

In the case of `Nc1nonc1-n1nnc(C(=O)N/N=C/c2cc(Br)ccc2O)c1CSC1=NCCS1`, the inhibition is 18.1%.

With `CSc1ccc(C#N)cc1NC(=O)c1ccc(Cl)cc1`, the inhibition was -1.99%.

For `COc1ccc(C2=NS(=O)(=O)N(C)C(C(=O)N(C)Cc3ccccc3)=C2)cc1`, the inhibition is 11.5%.

As for `Cc1c(C(=O)NCc2ccccc2)cnn1-c1ccccc1`, the inhibition is -4.01%.

As for `CC(C)C[C@@H]1COc2cc(N3CCC[C@@H]3CO)ccc2S(=O)(=O)N1`, the inhibition was -24.6%.

In the case of `CC(C)N(C)C(=O)CCc1nnc(CCc2c[nH]c3ccccc23)o1`, the inhibition is -0.9%.

Turning to `O=C(NCCN1CCOCC1)c1ccccc1N1C(=O)[C@@H]2Cc3c([nH]c4ccccc34)C(c3cccc(Cl)c3)N2C1=O` (stereo not given in full), the inhibition is 68.8% (active).

Consider `S=C(NCCCc1cnc[nH]1)NCCCN(Cc1ccc(Cl)c(Cl)c1)c1ccc(Br)cn1`, for which the inhibition is 51.9% (active).

Take `NC(=O)COc1ccc(/C=N/NC(=O)C2CCCN2S(=O)(=O)c2ccc(Cl)cc2)cc1` (stereo not given): the inhibition was 15.8%.

Regarding `CC(=O)N1CCN(C(=O)c2cc(-c3ccc(Cl)s3)nc3ccccc23)CC1`, the inhibition is 52% (active).

In the case of `c1ccc(CSc2ncnc3c2sc2nc(N4CCOCC4)c4c(c23)CCCC4)cc1`, the inhibition is -16.6%.

Regarding `O=C(Nc1ccccc1)c1nnsc1S(=O)(=O)c1ccc(Cl)cc1`, the inhibition was 59.8% (active).

For `CC(=NNC(N)=O)c1ccc(Cl)c(-n2cccc2)c1`, the inhibition was -7.84%.

Regarding `COc1ccc(OC)c2[nH]c(=O)c(CCNC(=O)C(=O)c3c[nH]c4ccccc34)cc12`, the inhibition was 64.7% (active).

Take `O=C(NNC(=S)Nc1ccc(Br)cc1Cl)c1ccco1`: the inhibition is -2.77%.

As to `O=C1C(=O)N(CCCN2CCOCC2)C(c2ccc([N+](=O)[O-])cc2)/C1=C(\O)c1ccc2c(c1)OCCO2` (stereo not given), the inhibition was 6.85%.

As to `CC(C)(C)n1ncc2c(=O)n(Cc3ccc(Cl)cc3)cnc21`, the inhibition was 18.1%.

Consider `O=C(NNC(=S)NC(=O)c1cn(-c2ccccc2)nc1-c1ccccc1)c1ccncc1`, for which the inhibition was 49.8% (active).

Take `CC(C)N(Cc1ccccc1)C(=O)COC(=O)c1ccccc1SCC(=O)N1CCCC1`: the inhibition was 64% (active).

With `COc1ccc(CCn2c(NN=C3CCCC3)nc3c2c(=O)[nH]c(=O)n3C)cc1`, the inhibition was -23.8%.

Take `CC(C)[C@H]1COCCS(=O)(=O)N1Cc1ccccc1-c1cccc2c1sc1ccccc12`: the inhibition was -54.8%.

Regarding `Cn1c(=O)n(C)c(=O)n(CC(=O)N2CCCCC2)c1=O`, the inhibition was -10.7%.

With `COc1ccc(NS(=O)(=O)c2ccc(C(=O)Nc3c(C)n(C)n(-c4ccccc4)c3=O)cc2)cc1`, the inhibition is -27.9%.

Turning to `O=C(NCCN1CCOCC1)c1cc(Sc2cccc(Cl)c2)nc2ccccc12`, the inhibition is -6.08%.

As for `Cc1nn(-c2ccccc2)c(C)c1NC(=O)COC(=O)c1cc(Cl)ccc1O`, the inhibition was 68.3% (active).

As to `O=C(CN1CCSCC1)N/N=C/c1ccc(Cl)cc1`, the inhibition was -17.2%.

Turning to `N#Cc1ccc(C(C(=O)NCc2ccccc2)n2c(=O)c(-c3ccco3)nc3ccccc32)cc1` (stereo not given), the inhibition was -2.89%.

For `Cc1ccc(S(=O)(=O)N2CCC(=O)N([C@H](COCc3ccccc3)C(C)C)CC2)cc1`, the inhibition is 1.41%.

Take `CN(CC(=O)Nc1c(Cl)cccc1Cl)C(=O)CNC(=O)C1CCCCC1`: the inhibition was -8.13%.

On to `COc1ccc(-c2[nH]ncc2/C=N/NC(=O)c2cc(Br)ccc2O)c(OC)c1`, for which the inhibition was -4.36%.

Take `O=C(Nc1ccccc1-c1nnn(CC(=O)N2CCN(c3ccccc3)CC2)n1)c1cccs1`: the inhibition is 62% (active).

Turning to `COC(=O)C1=C(C)N(Cc2ccc(C(F)(F)F)cc2)C(=NCc2ccc(C(F)(F)F)cc2)NC1c1cccc(Cl)c1` (stereo not given), the inhibition is 12.3%.

`Cc1cc2c(nc1C)CCCN2C`: the inhibition is 0.43%.

Take `O=S1(=O)CC(N2CCN(Cc3ccccc3F)CC2)CN1Cc1cn(Cc2cccc(C(F)(F)F)c2)nn1` (stereo not given): the inhibition was -13%.

Regarding `O=S(=O)(NCc1ccco1)c1cnc(Cl)c(Cl)c1`, the inhibition is -4.49%.

For `Cc1ccc(C)c(S(=O)(=O)N2CCN(c3ncnc4sccc34)CC2)c1`, the inhibition was 65.3% (active).

Regarding `NS(=O)(=O)c1ccc(NC(=O)COC(=O)c2c3c(nc4ccccc24)/C(=C\c2ccc4c(c2)OCO4)CCC3)cc1`, the inhibition was 6.15%.

Turning to `CCn1c(/C=C/Nc2ccccc2)[n+](CC)c2ccc(C(=O)OCC(F)(F)F)cc21`, the inhibition is -27.5%.

Take `CCCCNC(=O)CSc1nc2ccc(NC(=O)CSc3nnc(N)s3)cc2s1`: the inhibition was 14.2%.

On to `CC(=O)OCC1(O)CC23CCC4c5ccoc5CCC4(C)C2CCC1C3` (stereo not given), for which the inhibition is 13.6%.

Consider `Cc1ccc(-c2cc(=O)[nH]c(NCc3ccccc3)n2)cc1`, for which the inhibition was -9.41%.

For the molecule `CCOC(=O)C(Cc1ccc(N)cc1)N1C(=O)c2ccccc2C1=O` (stereo not given), the inhibition is 10.7%.

On to `C=CCC[C@@H](CCCCC)OC(=O)/C=C/[C@@H](O)[C@H](O)C[C@H](O)CC=C`, for which the inhibition is -5.68%.

As to `O=C(Nc1ccc(C2CC2(Cl)Cl)cc1)c1cccc([N+](=O)[O-])c1` (stereo not given), the inhibition was 49.6% (active).

Regarding `O=C(NCCN1CCOCC1)Nc1cccc(Cl)c1`, the inhibition was -1.82%.

Regarding `CCOC(=O)[C@]12CCCC=C1N(CCC1=CCCCC1)C(=O)[C@H](CC(=O)N1CCCCC1)C2`, the inhibition is -49.4%.
